Read-outs that look alike come from different tables or passages of the source.
Legend:
Format in all cases: cell-based
P. falciparum C2B = conditions: 48 h, 72 h and 96 h assays (all time points)
Procedure, shortened: (§1)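 Sorbitol-synchronised ring stages in O+ erythrocytes, run as 48 h (1% parasitaemia, 1% haematocrit, label at start), 72 h (0.25%, 2.5%, label ~48 h) or 96 h (0.1%, 2%, medium change plus label ~72 h). Read-out was [3H]-hypoxanthine incorporation by scintillation. IC50 by log-linear interpolation against 0.5% DMSO; triplicate wells, ≥2 independent assays. RI = resistant-line IC50/3D7 IC50. Controls: chloroquine (Dd2), atovaquone (C2B), cycloguanil (FCR3).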

P. falciparum Dd2 = test system: P. falciparum Dd2
Procedure, shortened: as §1

[1] = test system: Neonatal foreskin fibroblast (NFF) cells; test: Human cell cytotoxicity assay, NFF; conditions: read-out: NFF IC50
Procedure, shortened: (§2)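 NFF and HEK293 cells were grown in RPMI 1640 with 10% FCS and 1% streptomycin at 37 °C and 5% CO2. Exposure was 72 h. Growth inhibition was taken against matched DMSO controls. IC50 came from log-linear interpolation, as the mean ± SD of three independent experiments, each in triplicate.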

[2] = test system: human embryonic kidney (Hek293) cells; test: Human cell cytotoxicity assay, HEK293; conditions: HEK293, read-out: HEK293 IC50
Procedure, shortened: as §2

P. falciparum 3D7 = test: [3H]-hypoxanthine incorporation growth inhibition assay, P. falciparum 3D7; conditions: for IC50: mean ± SD
[3] = test system: P. falciparum 3D7 parasites; test: Isopentenyl pyrophosphate; conditions: for rescue of growth inhibitory activity by IPP supplementation: 96 h assay, 200 μM IPP; for IC50: Plasmodium falciparum, 3D7, 96 h
Procedure, shortened: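 3D7 ring stages, sorbitol-synchronised, in O+ erythrocytes (0.1% parasitaemia, 2% haematocrit). Two identical 96 h assays ran in parallel, one with and one without 200 μM IPP. At ~72 h medium was replaced with fresh medium containing [3H]-hypoxanthine, incubated 24 h more, frozen, harvested and counted. Clindamycin was the positive control. IC50 by log-linear interpolation; triplicate wells, ≥3 independent experiments; unpaired t-test.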

[4] = Plasmodium falciparum, 3D7, 48 h, read-out: P. falciparum 3D7 IC50, 48 h, 48 h assay (fast action)
[5] = Plasmodium falciparum, 3D7, 72 h, read-out: P. falciparum 3D7 IC50, 72 h, 72 h assay
[6] = Plasmodium falciparum, 3D7, 96 h, read-out: P. falciparum 3D7 IC50, 96 h, 96 h assay (slow action)

For O=C1C(O)=C([C@H]2CC[C@H](c3ccc(Cl)cc3)CC2)C(=O)c2ccccc21 [ATQ, atovaquone], the “Resistance Index (RI), C2B versus 3D7, text summary” value (P. falciparum C2B) was > 2000.

CCN(CC)CCCC(C)Nc1ccnc2cc(Cl)ccc12 (stereo not shown) [Chloroquine] was tested, and the “RI (Dd2 IC50/3D7 IC50), 48h” value (P. falciparum Dd2; 48 h assay) was 3, the “RI (Dd2 IC50/3D7 IC50), 72h” value (P. falciparum Dd2; 72 h assay) was 3 and the “RI (Dd2 IC50/3D7 IC50), 96h” value (P. falciparum Dd2; 96 h assay) was 7. The IC50 [1] was 35400 ± 3600 nM, the IC50 [2] was 27300 ± 13300 nM and the “PfSI, Selectivity Index (mammalian cell IC50/P. falciparum IC50)” value (P. falciparum 3D7; NFF or HEK293 IC50 / P. falciparum 3D7 72 h IC50) was 4555–5896. The IC50 (P. falciparum 3D7; [4]) was 8 ± 2 nM, the IC50 (P. falciparum 3D7; [5]) was 6 ± 4 nM and the IC50 (P. falciparum 3D7; [6]) was 4 ± 2 nM. The “rescue of growth inhibitory activity by IPP supplementation” value [3] was “not rescued”.

In the case of CCC[C@@H]1C[C@@H](C(=O)N[C@@H]([C@H]2O[C@H](SC)[C@H](O)[C@@H](O)[C@H]2O)[C@H](C)Cl)N(C)C1 [Clindamycin, clindamycin], the IC50 (P. falciparum 3D7; [4]) is reported as > 50000 nM, the IC50 (P. falciparum 3D7; [5]) is reported as 9 ± 2 nM and the IC50 (P. falciparum 3D7; [6]) is reported as 5 ± 2 nM. For the same compound, the “rescue of growth inhibitory activity by IPP supplementation” value [3] was “rescued”, the IC50 ([3]; read-out: P. falciparum 3D7 IC50, +IPP) was > 500 nM and the IC50 ([3]; read-out: P. falciparum 3D7 IC50, -IPP) was 4 ± 1 nM.

With CCOC(=O)N[C@@H]1CC[C@@H]2[C@@H](C1)C[C@H]1C(=O)O[C@H](C)[C@H]1[C@H]2/C=C/c1ccc(-c2cccc(F)c2)cn1 [Vorapaxar] the “fold less active than himbeline” value (P. falciparum 3D7; 96 h assays, 3D7) was ~ 6 fold, the IC50 (P. falciparum 3D7; [4]) was 11200 ± 3000 nM and the IC50 (P. falciparum 3D7; [5]) was 3930 ± 1070 nM. For the same compound, the IC50 (P. falciparum 3D7; [6]) was 3500 nM and the IC50 (P. falciparum 3D7; read-out: P. falciparum 3D7 IC50, 96 h, 96 h assay (slow action)) was 3520 ± 250 nM.

— PMC8100350 (International Journal for Parasitology: Drugs and Drug …, 2021)
